Compound activity: PubChem, several laboratories
A selection: hits, their analogues and other compounds. The true share with any hit is near 1.5%.
T cell modulator – T cell immune modulators affecting CD8 T cell-vesicle binding; 2C CD8+ T cell-vesicle binding, flow cytometry; stronger effect = lower value; response (vesicle binding), % at 7 µM; 0.068% of 330,000 active;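 active = response, share of CD8 T cells binding vesicles, and their 90th percentile fluorescence all below set limits, cut at about 80% in these data, passing the limit was not always enough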;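 also: values below 100% mean blocked vesicle binding to the CD8+ T cells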
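System: murine 2C transgenic CD8+ T lymphocytes; also added: QL9-loaded Drosophila micro-vesicles; times: binding 1.5 h at 37 °C; measured by: flow cytometry, PE anti-B7-1 (FL2) versus Alexa647 anti-CD8 (FL8), PFA-fixed; control set: Peptide-free naked vesicles (low) and QL9 vesicles with 0.7% DMSO vehicle (high)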
VLA-4 inh – inhibition in a human VLA-4 binding assay; VLA-4 expressing cells, ligand binding flow cytometry; inhibition, % (about 7 µM as worked out from the volumes in the protocol); 0.2% of 330,000 active; in the data active = inhibition above about 50%
CHT inh – inhibitors of human choline transporter CHT. Q9GZV3. CHT-expressing cells, membrane potential dye, choline response; stronger effect = lower value. B-score at 10 µM. 0.86% of 310,000 active. AID 488975;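 active = B-score over 3 SD under the library average, and starting fluorescence ratio not unusually high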;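 also: choline stimulus applied at its EC90 after an EC20 pre-addition; B-score computed on integrated fluorescence ratio after choline addition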
Target sequence (Q9GZV3 whole entry, looked up): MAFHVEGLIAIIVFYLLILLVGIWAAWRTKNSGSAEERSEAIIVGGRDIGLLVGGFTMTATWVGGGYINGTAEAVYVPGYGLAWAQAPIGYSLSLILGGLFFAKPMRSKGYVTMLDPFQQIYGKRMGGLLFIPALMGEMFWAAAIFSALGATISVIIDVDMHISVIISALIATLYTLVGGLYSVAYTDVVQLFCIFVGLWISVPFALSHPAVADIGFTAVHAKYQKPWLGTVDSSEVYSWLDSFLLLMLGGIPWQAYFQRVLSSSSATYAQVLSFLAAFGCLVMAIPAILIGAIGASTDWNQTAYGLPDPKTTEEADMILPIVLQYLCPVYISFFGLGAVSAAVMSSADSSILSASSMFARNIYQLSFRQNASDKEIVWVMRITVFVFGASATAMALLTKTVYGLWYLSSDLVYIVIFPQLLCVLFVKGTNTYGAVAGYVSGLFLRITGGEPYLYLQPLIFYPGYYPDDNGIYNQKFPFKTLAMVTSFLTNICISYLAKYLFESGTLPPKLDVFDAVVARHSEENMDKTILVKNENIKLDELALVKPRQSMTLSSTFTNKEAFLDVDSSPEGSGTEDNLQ
CHT PAM – human CHT allosteric activation | AID 488977 | B-score at 10 µM | Q9GZV3 | CHT-expressing cells, membrane potential dye, choline EC20; stronger effect = higher value; LV-AA mutant CHT in HEK293 cells | 0.49% of 310,000 active;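 active = initial fluorescence not abnormally high and integrated response B-score, plate-corrected, over 3 SD above library mean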
CHT block conf – confirmation of human choline transporter CHT inhibitors; shares compounds with CHT inh; CHT-expressing cells, choline membrane potential dye; LV-to-AA substituted CHT, HEK293 cells; CHT activity remaining % of control (stronger effect = lower value), % at 10 µM; 70% of 2,400 active; AID 493221;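 active = choline transporter activity left, mean of duplicates at 10 µM, below buffer-only control mean minus 3 SD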;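 also: depolarization triggered by choline at its EC90 following an EC20 pre-addition; 0% = hemicholinium-3 full block and 100% = buffer-only control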
HEK293 MPD ctr – activity in parental HEK293 cells lacking CHT | 4% of 2,400 active | membrane potential ratio readout (active if shifted either direction beyond buffer ±3SD; no single direction) at 10 µM | membrane potential dye, choline response; active = decrease or increase beyond buffer ±3SD | shares compounds with CHT inh;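 also: parental cells lack the transporter so any hit is non-specific; ratio is peak minus trough fluorescence over baseline after EC90 choline challenge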
* marks the source's active call; other numbers are inactive results.

What do the screens show for `C#CCNc1c2c(nc3ncnn13)CC(C)CC2` (centres undefined)?
T cell modulator: 223; VLA-4 inh: -13; CHT inh: -5.2*; CHT PAM: inactive; CHT block conf: 63%*; HEK293 MPD ctr: inactive

What do the screens show for `C[C@@H]1CC=C[C@H]2[C@H]1C(=O)N(Cc1ccccc1)[C@H]2c1ccc2ccccc2c1`?
T cell modulator: 491; VLA-4 inh: 2; CHT inh: inactive; CHT PAM: inactive

How did CCOC(=O)C/C(C)=N/NC(=O)C1CC1(c1ccccc1)c1ccccc1 (centres undefined) do in these assays?
T cell modulator: 164; VLA-4 inh: 10; CHT inh: inactive; CHT PAM: inactive

What do the screens show for `C1=C(c2sc3ccccc3c2-c2ccc(OCCN3CCOCC3)cc2)CCCC1`?
T cell modulator: 448; VLA-4 inh: 18

How did CC(C(=O)NC1CCCCCC1)N(c1ccccc1)S(C)(=O)=O (centres undefined) do in these assays?
T cell modulator: 232; VLA-4 inh: -3; CHT inh: -12*; CHT PAM: inactive; CHT block conf: inactive; HEK293 MPD ctr: inactive

How did CCOC(=O)c1c(NC(=O)CN2C(=O)NC3(CCCC3)C2=O)sc(C)c1CC do in these assays?
T cell modulator: 554; VLA-4 inh: 6; CHT inh: inactive; CHT PAM: inactive

Results for CSc1nc(Cl)c(Cc2ccc(OC(C)C)cc2)c(N(C)C)n1 ?
T cell modulator: 151; VLA-4 inh: -5; CHT inh: inactive; CHT PAM: inactive

How did Cc1onc(-c2ccccc2)c1C(=O)NNC(=S)NC(=O)c1ccc(Br)cc1 do in these assays?
T cell modulator: 264; VLA-4 inh: -1; CHT inh: -6.2*; CHT PAM: inactive; CHT block conf: 55%*; HEK293 MPD ctr: inactive

Results for c1ccc(CN(CC2=NCCN2)c2ccccc2)cc1 ?
T cell modulator: 501; VLA-4 inh: 38; CHT inh: inactive; CHT PAM: inactive

What do the screens show for `O=C(C[n+]1cccc2ccccc21)c1ccc(Br)cc1`?
T cell modulator: 260; VLA-4 inh: -15; CHT inh: -9.3*; CHT PAM: inactive; CHT block conf: 26%*; HEK293 MPD ctr: inactive

How did CC1CCN(CC(=O)Nc2cccc(C(=O)Nc3cccc(C(F)(F)F)c3)c2)CC1 do in these assays?
T cell modulator: 185; VLA-4 inh: -1; CHT inh: -6.4*; CHT PAM: inactive; CHT block conf: 44%*; HEK293 MPD ctr: inactive

How did CC(=O)c1ccc(NS(=O)(=O)c2ccccc2)cc1 do in these assays?
T cell modulator: 376; VLA-4 inh: -13; CHT inh: inactive; CHT PAM: inactive

Results for O=C1c2ccccc2C(=O)c2c(Nc3ccc(CCO)cc3)ccc(O)c21 ?
T cell modulator: 290; VLA-4 inh: -8; CHT inh: -7.4*; CHT PAM: inactive; CHT block conf: 67%*; HEK293 MPD ctr: inactive

What do the screens show for `O=C(c1ccc(O)cc1)c1ccc(O)cc1O`?
T cell modulator: 179; VLA-4 inh: 2; CHT inh: inactive; CHT PAM: inactive

Results for CCCCn1c(=O)[nH]c(=O)c2c1nc(Cn1ncc(Cl)c(Cl)c1=O)n2CCC ?
T cell modulator: 606; VLA-4 inh: 10; CHT inh: -6.1*; CHT PAM: inactive; CHT block conf: 53%*; HEK293 MPD ctr: inactive

How did COc1ccc(C(=O)NC2CC2)cc1OC1CCN(Cc2cc(C)c(C)cc2C)CC1 do in these assays?
T cell modulator: 356; VLA-4 inh: 18; CHT inh: inactive; CHT PAM: inactive

How did CCOC(=O)COc1ccc(S(=O)(=O)NCc2ccco2)cc1 do in these assays?
T cell modulator: 545; VLA-4 inh: 19; CHT inh: -7.6*; CHT PAM: inactive; CHT block conf: inactive; HEK293 MPD ctr: inactive

What do the screens show for `CN(CC(=O)Nc1ccc(F)c(F)c1F)C(=O)C1CCCC1`?
T cell modulator: 330; VLA-4 inh: -30

How did O=C(CSc1nccn1-c1ccc(F)cc1)NCc1ccc(F)cc1 do in these assays?
T cell modulator: 123; VLA-4 inh: 6; CHT inh: -5.3*; CHT PAM: inactive; CHT block conf: 53%*; HEK293 MPD ctr: inactive

Results for COc1cccc(NC(=O)CN(C)C(=O)CSc2ncnc3sc(C)c(C)c23)c1 ?
T cell modulator: 270; VLA-4 inh: 5; CHT inh: inactive; CHT PAM: inactive

Results for O=C(c1ccc(COc2ccccc2[N+](=O)[O-])o1)N1CCCCCC1 ?
T cell modulator: 233; VLA-4 inh: 9; CHT inh: -6.1*; CHT PAM: inactive; CHT block conf: 69%*; HEK293 MPD ctr: inactive

Results for O=C(Cn1c(=O)oc2ccccc21)N1CCOCC1 ?
T cell modulator: 382; VLA-4 inh: 26; CHT inh: inactive; CHT PAM: inactive

What do the screens show for `CN(C)CCOC(=O)COc1ccc(Cl)cc1`?
T cell modulator: 268; VLA-4 inh: 20; CHT inh: inactive; CHT PAM: inactive

How did O=C(CCl)N(c1ccc(Cl)cc1)c1c[nH]c2ccccc12 do in these assays?
T cell modulator: 426; VLA-4 inh: 32; CHT inh: -5.9*; CHT PAM: inactive; CHT block conf: 56%*; HEK293 MPD ctr: inactive

What do the screens show for `COc1ccc(Oc2nc(SC)nc3ccsc23)cc1`?
T cell modulator: 348; VLA-4 inh: 4; CHT inh: inactive; CHT PAM: inactive

Results for O=C(N/N=C/c1cccnc1)c1ccc(CN2c3cccc4cccc(c34)S2(=O)=O)cc1 ?
T cell modulator: 285; VLA-4 inh: 7; CHT inh: -5*; CHT PAM: inactive; CHT block conf: inactive; HEK293 MPD ctr: inactive

Results for O=C(Nc1nc2ccccc2n1CCOc1ccccc1)c1ccco1 ?
T cell modulator: 588; VLA-4 inh: -7; CHT inh: inactive; CHT PAM: inactive

What do the screens show for `COc1ccc(NC(=O)CCCNC(=O)c2ccc(Cl)cc2)cc1OC`?
T cell modulator: 34; VLA-4 inh: 9; CHT inh: -6.6*; CHT PAM: inactive; CHT block conf: inactive; HEK293 MPD ctr: inactive
